Data on ten compounds can be found in ChEMBL document CHEMBL1127425, “Latent alkyl isocyanates as inhibitors of aldehyde dehydrogenase in vivo” (1994).

In one test the target is Aldehyde dehydrogenase, mitochondrial (Rattus norvegicus) (UniProt P11884). In words: Compound was evaluated for inhibition of class II aldehyde dehydrogenase in intact rat liver mitochondria in vitro at 1 mM.
Conditions: not given
With `CCCNC(=O)N(C)S(=O)(=O)c1ccc(Cl)cc1`, the Inhibition (usually how much of the control response was suppressed) came out at 49%.

In the next test the target is Aldehyde dehydrogenase, mitochondrial ALDH2 (Rattus norvegicus) (UniProt P11884). The experiment in a line: Evaluated for inhibition of hepatic mitochondrial Aldehyde dehydrogenase (ALDH) from rat. The note with it: concentration not given here.
Sequence of Aldehyde dehydrogenase, mitochondrial ALDH2 (Rattus norvegicus) (P11884 whole entry, looked up): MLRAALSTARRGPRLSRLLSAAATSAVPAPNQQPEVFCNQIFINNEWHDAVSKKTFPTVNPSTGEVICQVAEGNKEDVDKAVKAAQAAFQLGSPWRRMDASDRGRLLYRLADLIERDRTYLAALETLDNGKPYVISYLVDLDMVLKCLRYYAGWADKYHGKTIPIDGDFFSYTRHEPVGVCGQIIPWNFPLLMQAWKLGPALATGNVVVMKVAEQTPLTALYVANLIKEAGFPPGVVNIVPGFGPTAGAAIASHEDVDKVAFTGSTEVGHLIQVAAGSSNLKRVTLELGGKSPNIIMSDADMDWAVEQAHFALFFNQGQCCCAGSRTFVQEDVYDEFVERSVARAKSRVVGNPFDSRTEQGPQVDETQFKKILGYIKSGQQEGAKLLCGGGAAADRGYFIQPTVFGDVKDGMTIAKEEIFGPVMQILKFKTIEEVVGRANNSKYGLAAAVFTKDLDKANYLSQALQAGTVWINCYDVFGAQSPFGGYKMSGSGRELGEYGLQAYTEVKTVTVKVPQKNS
In the case of `CCCNC(=O)N(CC)S(=O)(=O)c1ccc(Cl)cc1`, the inhibition – broadly, how much of the control response was suppressed – came to 78%.

A further test has as its system Rattus norvegicus. The experiment in a line: Compound was evaluated for blood acetaldehyde levels elicited by compound after ethanol administration to rat. The class given is functional.
Conditions: not given
A digest of the protocol: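 Fasted male Sprague-Dawley rats (160–200 g) got test agent at 1.0 mmol/kg ip at time zero, suspended in 2% aqueous CMC (peanut oil for the trifluoroacetyl pro-prodrug and N1-EtCP). Ethanol 2.0 g/kg ip followed at 2 h. Rats were killed 1 h after ethanol and blood AcH was measured. Chlorpropamide served as positive control and vehicle alone as control. Groups of three were used, repeated with three more when active. Results are mean ± SEM, ANOVA with Newman-Keuls.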
On to `CCCNC(=O)n1c(=O)cc[nH]c1=O`, for which the Acetaldehyde level worked out at 700 µM.

Compound `CCCN1C(=O)CN(S(=O)(=O)c2ccc(Cl)cc2)C1=O` displayed an Acetaldehyde level of 20 µM.

`C=CCN(C(=O)NCCC)S(=O)(=O)c1ccc(Cl)cc1` displayed an Acetaldehyde level of around 750 µM.

With `CCCNC(=O)N1C(=O)CNC1=O`, the Acetaldehyde level is around 0 µM.

In the case of `CCCNC(=O)SCc1ccccc1`, the Acetaldehyde level was 550 µM.

`CCCNC(=O)NS(=O)(=O)c1ccc(Cl)cc1` [CHLORPROPAMIDE] displayed an Acetaldehyde level of around 170 µM.

As for `CCCNC(=O)N(CC)S(=O)(=O)c1ccc(Cl)cc1`, the Acetaldehyde level is around 410 µM.

The compound `CCCN(C(=O)N(CC)S(=O)(=O)c1ccc(Cl)cc1)C(=O)C(F)(F)F` registered an Acetaldehyde level of around 450 µM.

In turn, `CCCNC(=O)N1C(=O)c2ccccc2S1(=O)=O` registered an Acetaldehyde level of around 500 µM.

A further test deals with Aldehyde dehydrogenase, mitochondrial ALDH2 (Rattus norvegicus) (UniProt P11884). In words: Evaluated for inhibition of class II mitochondrial Aldehyde dehydrogenase (ALDH) in osmotically disrupted mitochondria from rat. The note with it: concentration not given here.
Compound `CCCNC(=O)N(C)S(=O)(=O)c1ccc(Cl)cc1` had an inhibition of 74%.
